Measured values published in ChEMBL document CHEMBL2396655, “Design, synthesis, and biological evaluation of (E)-N-aryl-2-arylethenesulfonamide analogues as potent and orally bioavailable microtubule-targeted anticancer agents” (J Med Chem, 2013).
Activity calls are given as the source filed them. The calls are words filed in the database; no cut-off is given here.

Tests used:
Mus musculus [1] = experiment: Oral bioavailability in ICR mouse at 5 mg/kg by LC-MS/MS analysis; assay type: ADME, organism-based; conditions: in vivo
In short: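 Male ICR mice, 6–8 weeks old (N=3 per group), with a carotid artery cannula implanted one day before dosing. Dosed at 5 mg/kg in NMP:PEG300:water (1:4:5) as an IV bolus or by oral gavage. Blood drawn at 2–360 min; plasma protein-precipitated with acetonitrile containing internal standard, assayed by LC/MS/MS; noncompartmental analysis.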

Mus musculus [2] = experiment: Elimination half life in ICR mouse at 5 mg/kg, iv by LC-MS/MS analysis; assay type: ADME, organism-based; design: dose 5 mg/kg, route intravenous; conditions: in vivo
In short: (§1)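 Male ICR mice, 6–8 weeks old, N=3 per group. Single 5 mg/kg dose in NMP:PEG300:water (1:4:5 v/v), given as IV bolus or oral gavage. Serial arterial blood was drawn through a carotid cannula at 2–360 min. Plasma was protein-precipitated with acetonitrile containing internal standard and assayed by LC/MS/MS. Parameters were derived by noncompartmental analysis.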

Mus musculus [3] = experiment: Clearance in ICR mouse at 5 mg/kg, iv by LC-MS/MS analysis; assay type: ADME, organism-based; design: dose 5 mg/kg, route intravenous; conditions: in vivo; in short: as §1
Plasma = experiment: Plasma protein binding in rat at 10 to 50 uM by equilibrium dialysis; assay type: ADME, cell-free
Liver [4] = experiment: Metabolic stability in human liver S9 fraction assessed as compound remaining at 10 uM after 1 hr by LC-MS/MS analysis; assay type: ADME, subcellular; conditions: s9, 1 h
In short: (§2)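 Compound at 10 μM was incubated with rat, dog or human liver S9 fraction (1 mg/mL) for 0, 30 and 60 min. Parent remaining at 1 h was quantified by LC-MS/MS.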

Liver [5] = experiment: Metabolic stability in dog liver S9 fraction assessed as compound remaining at 10 uM after 1 hr by LC-MS/MS analysis; assay type: ADME, subcellular, Canis lupus familiaris; conditions: s9, 1 h; in short: as §2
[6] = Cytotoxicity against human HepG2 cells after 4 hrs by Alamar Blue assay; assay type: cell-based; conditions: read-out: LD50
2008 = experiment: Growth inhibition of human 2008 cells; assay type: functional
CCRF-CEM = experiment: Resistance factor, ratio of GI50 for multidrug-resistant human CEM/C2 cells to GI50 for human CEM cells; assay type: functional
MES-SA = experiment: Resistance factor, ratio of GI50 for multidrug-resistant human MES-SA/Dx5 cells to GI50 for human MES-SA cells; assay type: functional
Tubulin (Homo sapiens) = Tubulin (Homo sapiens) (UniProt P68371+Q9H4B7+P0DPH7+P68366+Q13509+Q71U36+P04350+Q3ZCM7+P07437+P68363+Q9BQE3+Q6PEY2+Q13885+Q9BVA1+Q9BUF5); experiment: Inhibition of tubulin polymerization in human DU145 cells after 24 hrs by Western blotting analysis; assay type: cell-based; conditions: DU-145
Tubulin (Sus scrofa) = Tubulin (Sus scrofa) (UniProt P02554+P02550); experiment: Competitive binding affinity to pig brain tubulin vinblastine binding site at 0.1 to 100 uM after 1 hr by mass spectrophotometric analysis in presence of vinblastine
In short: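 Porcine brain tubulin (1.0 mg/mL) in PIPES 80 mM, MgCl₂ 2 mM, EGTA 0.5 mM, pH 6.9, at 37 °C. […] Competitor was 0.1–100 μM for 1 h. Unbound ligand in the 30 kDa ultrafiltrate was measured by MS. Runs were in triplicate; IC50 came from a Hill fit.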

Tubulin = Tubulin (Sus scrofa, UniProt P02554+P02550); experiment: Competitive binding affinity to pig brain tubulin colchicine binding site after 1 hr by mass spectrophotometric analysis in presence of colchicine; assay type: tissue-based
In short: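 Porcine brain tubulin (1.0 mg/mL) in PIPES 80 mM, MgCl₂ 2 mM, EGTA 0.5 mM, pH 6.9, at 37 °C. Competitor was 0.1–100 μM for 1 h. Unbound ligand in the 30 kDa ultrafiltrate was measured by MS. Runs were in triplicate; IC50 came from a Hill fit.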

DU-145 [7] = experiment: Induction of apoptosis in human DU145 cells assessed as caspase activation at 10 to 20 nM after 24 to 72 hrs by Western blotting analysis; assay type: functional, cell-based
DU-145 [8] = experiment: Mitotoic arrest in human DU145 cells assessed as complete loss of coordination in mitotic spindle assembly at 25 nM after 24 hrs by FITC and propidium iodide staining-based confocal laser microscopic analysis; assay type: functional, cell-based
In short: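 DU145 cells grown on glass coverslips, exposed to 0.025 μM for 24 h, fixed in 4% paraformaldehyde, permeabilized in PBS with 10% FBS/0.1% Triton X-100, stained with FITC-conjugated anti-α-tubulin (DM1A, 1 h, 37 °C) and propidium iodide (1 μg/mL, 5 min), then imaged by confocal microscopy (60× objective, XYZ-sectioning); DMSO-treated cells as vehicle.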

DU-145 [9] = experiment: Mitotoic arrest in human DU145 cells assessed as appearance of abnormal spindles at 25 nM after 24 hrs by FITC and propidium iodide staining-based confocal laser microscopic analysis; assay type: functional, cell-based
In short: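 DU145 cells on glass coverslips were treated with 0.025 μM compound or DMSO for 24 h and fixed in 4% paraformaldehyde. After blocking and permeabilizing in PBS with 10% FBS and 0.1% Triton X-100, they were stained with FITC anti-α-tubulin (DM1A) for 1 h at 37 °C and with propidium iodide 1 μg/mL. Imaging was by confocal microscopy, 60× objective, as z-sections.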

DU-145 [10] = experiment: Cell cycle arrest in human DU145 cells assessed as accumulation at subG1 phase at 0.005 to 0.02 uM after 24 hrs by propidium iodide staining-based FACS flow cytometric analysis; assay type: functional
In short: (§3)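 DU145 cells were plated at 1.0×10⁶ per dish in DMEM/10% FBS and treated 24 h later with increasing concentrations. After 24 h, attached and floating cells were pooled and fixed in ice-cold 70% ethanol for at least 24 h. Cells were stained with propidium iodide (50 μg/mL) plus RNase A for 30 min at 37 °C, then read on a FACScan with cell-cycle modelling.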

DU-145 [11] = experiment: Cell cycle arrest in human DU145 cells assessed as accumulation at G2/M phase at 0.02 uM after 24 hrs by propidium iodide staining-based FACS flow cytometric analysis; assay type: functional; in short: as §3
DU-145 [12] = experiment: Cell cycle arrest in human DU145 cells assessed as accumulation at G2/M phase at 0.005 uM after 24 hrs by propidium iodide staining-based FACS flow cytometric analysis; assay type: functional; in short: as §3
DU-145 [13] = experiment: Cell cycle arrest in human DU145 cells assessed as accumulation at G2/M phase after 24 hrs by propidium iodide staining-based FACS flow cytometric analysis; assay type: functional; in short: as §3
[14] = Cytotoxicity against human U87 cells after 96 hrs by sulforhodamine B assay; assay type: functional, cell-based, U-87MG ATCC; conditions: U-87 MG
[15] = Cytotoxicity against human NAMALWA cells after 96 hrs by trypan blue exclusion assay; assay type: functional; conditions: NAMALVA
In short: (§4)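 Cells were grown in DMEM or RPMI with 10% FBS and plated at 2.5×10⁴ cells/well in 12-well dishes. Compounds were added 24 h later at various concentrations. After 96 h, viable cells were counted by trypan blue exclusion from duplicate wells. Results are the mean of two independent experiments.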

BT-474 = experiment: Cytotoxicity against human BT474 cells after 96 hrs by trypan blue exclusion assay; assay type: functional; conditions: BT-474, 96 h; in short: as §4
K562 = experiment: Cytotoxicity against human K562 cells after 96 hrs by trypan blue exclusion assay; assay type: functional, cell-based; in short: as §4
MDCK = experiment: Efflux ratio of permeability from basolateral to apical over apical to basolateral side in MDCK cells expressing MDR-1; conditions: dog

COc1cc(OC)c(/C=C/S(=O)(=O)Nc2ccc(OC)c(N)c2)c(OC)c1
F (Mus musculus [1]): 34% | beta t1/2 (Mus musculus [2]): 1.7 h | CL (Mus musculus [3]): 41.3 mL/min/kg | PPB (Plasma): 99.73% | Stability (Liver [4]): 20% | Stability (Liver [5]): 57% | CC50 at 4 h [6]: > 1000 µM | GI50 2008: 0.006 µM | RatioGI50 (CCRF-CEM): 1 | RatioGI50 (MES-SA): 1.6 | inhibition (Tubulin (Homo sapiens)): Dose-dependent effect | Activity (Tubulin (Sus scrofa)): inactive | IC50 (Tubulin): 3.68 µM | Activity (DU-145 [7]): Active | Activity (DU-145 [8]): Active | Activity (DU-145 [9]): Active | Activity (DU-145 [10]): Active | Activity (DU-145 [11]): Active | Activity (DU-145 [12]): Active | Activity (DU-145 [13]): Dose-dependent effect | IC50 [14]: 0.009 µM | GI50 [15]: 0.008 µM | GI50 (BT-474): 0.01 µM | Activity (K562): Dose-dependent effect | GI50 (K562; K562, 96 h): 0.003 µM | IC50 (K562; K562, 96 h): 0.003 µM | Ratio (MDCK): 7.9
